Compound activity as filed in PubChem.
In the library only some 4.1% were active in any assay of this set; here they are far more common.
KCNK9 block: KCNK9 potassium channel inhibitors, primary screen, HEK293 cells, thallium flux | Potassium channel subfamily K member 9 (Homo sapiens), Q9NPC2 | FluxOR thallium flux fluorescence; active compounds read low | B-score at 10 µM | 310,000 tested, 1.2% active;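 active means ratio B-score over 3 SD below the library mean, with starting fluorescence within 5 SD of its mean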;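 further: negative B-score means less thallium flux so channel inhibition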
KCNK3 inh: human KCNK3 channel inhibitors, primary screen, CHO cells, FluxOR thallium flux, B-score | B-score at 10 µM | FluxOR fluorescence; active compounds read low | 340,000 tested, 0.84% active | AID 602410, 2012;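 active means B-score under library mean minus 4 SD, starting fluorescence ratio at most library mean plus 5 SD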;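 further: more negative B-score means stronger inhibition of thallium flux through KCNK3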
KCC2 mod: KCC2 cotransporter modulators, thallium flux, primary screen, cell-based, HEK293 KCC2, FluoZin-2 fluorescence, MLSMR; Solute carrier family 12 member 5 (Homo sapiens), Q9H2X9; KCC2 cells, thallium flux FluoZin-2 fluorescence; B-score of Tl+ flux slope (higher = more flux/activation; lower = inhibition) at 10 µM; 190,000 tested, 2.2% active; AID 1456, 2008;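 active means thallium flux slope and its plate-corrected score both differing from the plate sample mean at a set confidence after two filtering rounds, in either direction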;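 further: slope of fluorescence scaled to starting intensity during 10 to 20 s after thallium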
Target sequence (Q9H2X9 whole entry, looked up): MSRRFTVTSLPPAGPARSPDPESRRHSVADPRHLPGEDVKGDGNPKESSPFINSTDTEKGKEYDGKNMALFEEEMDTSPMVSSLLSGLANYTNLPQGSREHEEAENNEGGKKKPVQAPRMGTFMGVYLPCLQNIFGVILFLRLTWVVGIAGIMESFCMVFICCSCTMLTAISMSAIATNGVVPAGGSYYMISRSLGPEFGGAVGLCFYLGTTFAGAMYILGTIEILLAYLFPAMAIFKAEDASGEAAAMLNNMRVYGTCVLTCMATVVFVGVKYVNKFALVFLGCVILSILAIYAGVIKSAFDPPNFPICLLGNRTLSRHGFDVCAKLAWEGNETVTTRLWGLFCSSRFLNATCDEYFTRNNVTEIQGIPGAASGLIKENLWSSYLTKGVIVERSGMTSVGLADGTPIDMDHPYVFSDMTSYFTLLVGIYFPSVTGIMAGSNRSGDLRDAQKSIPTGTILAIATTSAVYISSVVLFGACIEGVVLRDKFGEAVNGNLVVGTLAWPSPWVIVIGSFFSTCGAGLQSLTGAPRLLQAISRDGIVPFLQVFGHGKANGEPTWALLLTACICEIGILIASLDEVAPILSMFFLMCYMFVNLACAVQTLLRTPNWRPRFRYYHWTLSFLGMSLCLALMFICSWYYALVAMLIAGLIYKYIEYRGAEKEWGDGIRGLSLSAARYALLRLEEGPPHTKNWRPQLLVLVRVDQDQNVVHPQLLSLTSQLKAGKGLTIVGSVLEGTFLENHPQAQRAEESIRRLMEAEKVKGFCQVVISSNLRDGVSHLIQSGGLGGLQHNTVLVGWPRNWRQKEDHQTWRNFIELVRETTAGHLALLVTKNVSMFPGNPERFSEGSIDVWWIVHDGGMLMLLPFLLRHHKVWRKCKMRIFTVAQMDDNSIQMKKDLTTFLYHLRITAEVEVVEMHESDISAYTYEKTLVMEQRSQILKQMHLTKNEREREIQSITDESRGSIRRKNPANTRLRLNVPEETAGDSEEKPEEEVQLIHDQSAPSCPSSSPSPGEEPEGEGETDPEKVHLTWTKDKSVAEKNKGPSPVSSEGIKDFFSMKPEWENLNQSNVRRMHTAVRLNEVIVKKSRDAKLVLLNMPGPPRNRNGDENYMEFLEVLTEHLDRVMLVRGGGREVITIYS
KCNQ1 block: inhibitors of human KCNQ1 channel, primary screen, cell-based, thallium flux, high-throughput | B-score at 10 µM | 310,000 tested, 1.3% active | CHO-K1 KCNQ1, FluxOR thallium flux fluorescence; active compounds read high | AID 2642, 2010 | Potassium voltage-gated channel subfamily KQT member 1 (Homo sapiens), P51787;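 active means compounds whose thallium flux B-score, printed positive for inhibition, exceeds three library SD while starting fluorescence stays within three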;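 further: channel opened by potassium depolarization with thallium stimulus after 20 min compound exposure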
hERG protect: hERG rescue from dofetilide block, primary screen, cell-based, CHO-hERG, FluxOR thallium flux, dofetilide IC70 | activation (rescue from dofetilide block), less the hit threshold, % at 10 µM | Voltage-gated inwardly rectifying potassium channel KCNH2 (Homo sapiens), Q12809 | 310,000 tested, 0.51% active | dofetilide IC70 present;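 active means activation above the mean of controls blocked by dofetilide plus 5 SD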;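 further: thallium influx through hERG after potassium depolarization seen as dye fluorescence rise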
KCNQ1 pot: potentiators or activators of KCNQ1 channel, primary screen, cell-based, thallium flux, high-throughput. Potassium voltage-gated channel subfamily KQT member 1 (Homo sapiens), P51787. CHO-K1 KCNQ1, thallium flux FluxOR fluorescence; active compounds read high. B-score at 10 µM. 310,000 tested, 0.35% active. AID 2648, 2010;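 active means fluorescence ratio B-score, a plate-corrected score, at least three library SD, with initial intensity B-score within 5 SD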
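Assay system: CHO-K1 cells stably expressing KCNQ1. Medium: assay buffer for compound exposure, DMSO matched across wells. Timing: 37 °C overnight plating, 90-min dark dye load, 20-min compound pretreatment. Signal: kinetic FluxOR fluorescence, 10 s baseline plus 110 s post-stimulus.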
KCNQ1 block val: KCNQ1 potassium channel inhibitors, confirmation, cell-based, Tl flux, duplicate; shares compounds with KCNQ1 block; KCNQ1 cell line, FluxOR thallium flux fluorescence; inhibition, % at 10 µM; 1,600 tested, 93% active;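 active means primary screen active, with duplicate mean exceeding buffer control mean plus 3 SD of buffer wells, cut at about 28% in these data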
CHO KCNQ1 ctr: thallium flux effects in parental CHO cells, counter-screen for KCNQ1 inhibitor project, cell-based, Tl flux; 1,600 tested, 21% active; parental CHO-K1, FluxOR thallium flux fluorescence ratio; active compounds read low; zero means no signal rise above baseline; shares compounds with KCNQ1 block; fluorescence ratio (Tl flux) at 10 µM; AID 588366, 2011;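 active means mean of duplicate thallium-flux fluorescence ratios in parental host cells more than 5 SD below the buffer control mean, cut at about 0.38 in these data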;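 further: ratio is peak minus minimum fluorescence divided by baseline fluorescence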
KCNQ1 APC inh: KCNQ1 channel inhibitors, confirmation, orthogonal assay, cell-based, automated electrophysiology. shares compounds with KCNQ1 block. KCNQ1-CHO cells, automated patch clamp current. calls only at 10 µM. 490 tested, 20% active. AID 624120, 2012;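 active means KCNQ1 current drop exceeding 3 SD of negative control wells, seen in both duplicate runs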;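 further: steady state current during a 2 s step from -80 to +40 mV; negative values mean current inhibition and positive values mean potentiation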
KCNQ2 inh: KCNQ2 channel inhibition, selectivity assay for KCNQ1 inhibitor project, cell-based. KCNQ2 cells, FluxOR thallium flux fluorescence. AID 651746, 2012. 1,600 tested, 71% active. inhibition, % at 10 µM. shares compounds with KCNQ1 block;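 active means mean percent inhibition of the KCNQ2 thallium signal more than 5 SD above the buffer-only control wells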;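 further: KCNQ2 expressed in CHO cells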
KCNQ1 KCNE1 spec: KCNQ1/KCNE1 channel inhibition, selectivity assay for KCNQ1 inhibitor project, CHO-K1 cells, thallium flux, FluxOR. shares compounds with KCNQ1 block. FluxOR thallium flux fluorescence. inhibition, % at 10 µM. 1,600 tested, 77% active. AID 652147, 2013;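 active means mean percent inhibition of duplicate wells above the buffer-only control mean plus 3 SD of those controls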
A number is an active result; – = inactive; · = no result shown; + = active, no number.

SMILES | KCNK9 block | KCNK3 inh | KCC2 mod | KCNQ1 block | hERG protect | KCNQ1 pot | KCNQ1 block val | CHO KCNQ1 ctr | KCNQ2 inh | KCNQ1 KCNE1 spec | others
Cc1ccc(-c2csc(N3CCC(NS(=O)(=O)c4ccc5c(c4)OCCO5)CC3)n2)cc1 | – | – | – | 6 | – | – | 106.5 | – | 96.0% | 99.5% | KCNQ1 APC inh=–
CCn1nc(C(=O)N2CCc3ccccc32)c2ccccc2c1=O | · | – | · | · | · | · | · | · | · | ·
S=C(NCCc1ccccc1)Nc1cccc2cnccc12 | – | – | – | 7 | – | – | 29.0 | – | – | –
S=C(NCC1CCCCC1)Nc1ccc(Oc2ccccc2)cc1 | – | – | – | 9 | – | – | 81 | – | 65% | –
COc1ccc(-c2csc3ncnc(N4CCN(S(=O)(=O)c5cccs5)CC4)c23)cc1 | – | – | · | 8 | – | – | 84 | – | 100% | 76%
Cc1cc(C)nc(NC(=O)c2ccc(COc3ccccc3Cl)cc2)c1 | – | – | – | 8 | – | – | 103 | – | 106% | 123% | KCNQ1 APC inh=–
N#CC1=C(N)SC(N)=C(C#N)C1c1c(Cl)cccc1Cl | – | – | · | – | – | – | · | · | · | ·
N#CC(c1ccccc1)(c1ncc(C(F)(F)F)cc1Cl)N1CCOCC1 (stereo not drawn) | – | – | · | 6 | – | – | 74 | – | 99% | 84%
Cc1cccc(NC(=O)CNC(=O)CN2CCN(C)CC2)c1C | · | – | · | · | · | · | · | · | · | ·
CCCC(O)(c1ccc(CC)cc1)C(CN1CCOCC1)c1ccccc1 (stereo not drawn) | – | – | · | – | – | – | · | · | · | ·
COC(=O)c1ccccc1NC(=O)N[C@@H](C)C(=O)OC | – | – | · | – | – | – | · | · | · | ·
S=C(NCc1ccc(Cl)cc1Cl)NC1CCCCC1 | – | – | – | 7 | – | – | 152 | – | 65% | – | KCNQ1 APC inh=+
Cc1cc(C(=O)N/N=C/c2c(C)[nH]c3ccccc23)n[nH]1 | – | – | – | – | – | – | · | · | · | ·
Cc1cc(C(C)(C)C)cc(C)c1COC(=O)CN1C(=O)NC2(CCCC2)C1=O | · | – | · | · | · | · | · | · | · | ·
O=C(CCSc1ccccc1)N1CCN(c2ccccc2)CC1 | – | – | – | 7 | – | – | 26 | – | – | 64%
O=C1CCC[C@@H]2Cc3nc4cc5c(cc4cc3[C@@H]3CCN1[C@H]23)OCO5 | · | – | · | · | · | · | · | · | · | ·
Cn1cc(CNCc2ccc(OC(F)(F)F)cc2)c(-c2ccc3c(c2)OCCO3)n1 | – | – | – | 10 | – | – | 124 | – | 112% | 60% | KCNQ1 APC inh=–
O=C(OC1CCN(c2ncc(C(F)(F)F)cc2Cl)CC1)c1cccc(C(F)(F)F)c1 | – | – | – | – | – | – | · | · | · | ·
CCOc1ncccc1C(=O)OCC(=O)NC(=O)NC(C)C | – | – | – | 8 | – | – | – | – | – | –
CCc1noc(C)c1C(=O)N1CCCSC1=Nc1ccccc1 | – | – | · | 8 | – | – | 101.0 | – | 59.3% | 66.0% | KCNQ1 APC inh=+
Cc1ccc(-c2nc(NCCCO)c3ccccc3n2)cc1 | – | – | · | – | – | – | · | · | · | ·
CCCSc1nsc(NC(=O)Nc2ccc(F)cc2F)n1 | – | – | · | 11 | – | – | 58 | – | – | –
CCCCN1C(=O)C(C#N)CC2=C1CC(C)(C)CC2=O (stereo not drawn) | · | – | · | · | · | · | · | · | · | ·
Cc1cc(C)cc(NC(=S)NCCSc2ccc(Cl)cc2)c1 | – | – | – | 10 | – | – | 110.5 | – | 108.0% | 112.5% | KCNQ1 APC inh=–
COc1ccc(OCC(O)CNS(=O)(=O)c2cccc(Cl)c2)cc1 (stereo not drawn) | – | – | – | – | – | – | · | · | · | ·
SMILES | KCNK9 block | KCNK3 inh | KCC2 mod | KCNQ1 block | hERG protect | KCNQ1 pot | KCNQ1 block val | CHO KCNQ1 ctr | KCNQ2 inh | KCNQ1 KCNE1 spec | others
COc1ccc(C(C(=O)NCc2ccccc2)N(Cc2ccco2)C(=O)c2snc(C(N)=O)c2N)cc1 (stereo not drawn) | – | – | · | – | – | – | · | · | · | ·
CC(C)Cn1c(N)c(C(=O)COC(=O)CC23CC4CC(CC(C4)C2)C3)c(=O)n(C)c1=O | – | – | – | 12 | – | – | 144 | 0.3 | 124% | 186%
O=C(CCCOc1ccccc1)Nc1nc2ccccc2[nH]1 | – | – | – | – | – | – | · | · | · | ·
Cc1ccc2nc(/N=C(\N)NC(=O)NC3CCCCC3)nc(C)c2c1 | – | – | – | 7 | – | – | 56.0 | – | – | –
c1ccc(-c2csc3ncnc(NCC4COc5ccccc5O4)c23)cc1 (stereo not drawn) | – | – | – | 9 | – | – | 151 | 0.35 | 132% | +
Cn1c(=O)c2[nH]c(-c3ccccc3Cl)c(O)c2n(C)c1=O | – | – | – | 6 | – | – | 82 | – | – | 98%
COc1ccc(-c2csc(NC(=O)CSc3nc(SC)ns3)n2)cc1 | – | – | – | 9 | – | – | 114 | – | 66% | 116% | KCNQ1 APC inh=–
CCc1ccc2[nH]c(=O)c(CN(CCCN3CCOCC3)C(=O)Nc3ccc(Cl)cc3)cc2c1 | – | – | – | – | – | – | · | · | · | ·
O=C(O)CCCN=CC1=C(O)CNC1=O | – | – | – | – | – | – | · | · | · | ·
COc1ccc(S(=O)(=O)n2nc(-n3c(C)ccc3C)c3c(F)cccc32)cc1OC | – | – | – | 9 | – | – | 124 | – | 107% | 138% | KCNQ1 APC inh=–
COc1ccccc1NC(=O)c1cc(S(=O)(=O)NC2CCCC2)ccc1F | – | – | · | – | – | – | · | · | · | ·
O=C(Nc1ccccc1N1CCCCC1)C1CCN(S(=O)(=O)c2ccccc2C(F)(F)F)CC1 | – | – | · | 11 | – | – | 64 | – | 101% | 82%
C[C@@H]1CN([C@@H](C)CO)C(=O)c2cc(NC(=O)C3CC3)ccc2O[C@@H]1CN(C)C(=O)NC1CCCCC1 | · | – | · | · | · | · | · | · | · | ·
